What was measured:
[1] = tested on: Huh-7; experiment: Antiproliferative activity against human HuH7 cells incubated for 48 hrs by […] dye staining based assay; type: functional, cell-based; conditions: Huh-7, 48 h
In short: (§1)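 After 24 h attachment, they were exposed 48 h to increasing concentrations of 0.1 to 25. Cells were then fixed in cold 90% ethanol/5% acetic acid, nuclei were Hoechst-stained, and nuclei were counted by automated imaging.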

[2] = tested on: Caco-2; experiment: Antiproliferative activity against human Caco2 cells incubated for 48 hrs by […] dye staining based assay; type: functional, cell-based; conditions: Caco-2, 48 h; in short: as §1
[3] = tested on: MDA-MB-231; experiment: Antiproliferative activity against human MDA-MB-231 cells incubated for 48 hrs by […] dye staining based assay; type: functional, cell-based; conditions: MDA-MB-231, 48 h; in short: as §1
[4] = tested on: HCT-116; experiment: Antiproliferative activity against human HCT116 cells incubated for 48 hrs by […] dye staining based assay; type: functional, cell-based; conditions: HCT-116, 48 h
In short: as §1, with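 “Cells were grown per ECACC recommendations and seeded in triplicate at 2 × 10³ (HCT-116) or 4 × 10³ (other lines) per well. After” for “After”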

[5] = tested on: PC-3; experiment: Antiproliferative activity against human PC3 cells incubated for 48 hrs by […] dye staining based assay; type: functional, cell-based; conditions: PC-3, 48 h
In short: as §1, with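 “Cells were grown per ECACC recommendations and seeded in triplicate at 2 × 10³ (HCT-116) or 4 × 10³ (other lines) per well. After” for “After”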

[6] = tested on: NCI-H727; experiment: Antiproliferative activity against human NCI-H727 cells incubated for 48 hrs by […] dye staining based assay; type: functional, cell-based; conditions: NCI-H727, 48 h
In short: as §1, with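 “Cells were grown per ECACC recommendations and seeded in triplicate at 2 × 10³ (HCT-116) or 4 × 10³ (other lines) per well. After” for “After”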

[7] = Antiproliferative activity against human Skin fibroblasts incubated for 48 hrs by […] dye staining based assay; conditions: Skin fibroblast
In short: as §1, with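 “Cells were grown per ECACC recommendations and seeded in triplicate at 2 × 10³ (HCT-116) or 4 × 10³ (other lines) per well. After” for “After”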

[8] = target: Dual specificity tyrosine-phosphorylation-regulated kinase 1A (Rattus norvegicus, UniProt Q63470); experiment: Inhibition of rat recombinant GST-tagged DYRK1A expressed in Escherichia coli using myelin basic protein substrate
[9] = target: Cyclin-dependent kinase 5/CDK5 activator 1 (Homo sapiens, UniProt Q00535); experiment: Inhibition of human recombinant CDK5/P25 using myelin basic protein substrate; type: protein-complex assay
[10] = target: PI3-kinase p110-alpha/p85-alpha (Homo sapiens, UniProt P42336); experiment: Inhibition of PI3K p110alpha/p85alpha by fluorescence based immunoassay; type: protein-complex assay
In short: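 ADAPTA TR-FRET ADP-detection kinase assay. Detection used 6 nM Eu-anti-ADP antibody, 12 nM Alexa647-ADP tracer and 30 mM EDTA for 30 min. Read-out was excitation 340 nm with 665/615 nm emission ratio, converted to % conversion via an ATP–ADP titration curve.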

[11] = target: Phosphatidylinositol 4,5-bisphosphate 3-kinase catalytic subunit gamma isoform (Homo sapiens, UniProt P48736); experiment: Inhibition of PI3K p110gamma by fluorescence based immunoassay
[12] = tested on: Caco-2; experiment: Antiproliferative activity against human Caco2 cells assessed as cell diminution incubated for 48 hrs by […] dye staining based assay; type: functional
In short: as §1, with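 “Cells were grown per ECACC recommendations and seeded in triplicate at 2 × 10³ (HCT-116) or 4 × 10³ (other lines) per well. After” for “After”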

[13] = tested on: PC-3; experiment: Antiproliferative activity against human PC3 cells assessed as cell diminution incubated for 48 hrs by […] dye staining based assay; type: functional
In short: as §1, with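 “Cells were grown per ECACC recommendations and seeded in triplicate at 2 × 10³ (HCT-116) or 4 × 10³ (other lines) per well. After” for “After”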

[14] = Antiproliferative activity against human Skin fibroblasts assessed as cell diminution incubated for 48 hrs by […] dye staining based assay; conditions: skin fibroblast
In short: as §1, with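 “Cells were grown per ECACC recommendations and seeded in triplicate at 2 × 10³ (HCT-116) or 4 × 10³ (other lines) per well. After” for “After”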

[15] = tested on: Huh-7; experiment: Antiproliferative activity against human HuH7 cells assessed as cell diminution incubated for 48 hrs by […] dye staining based assay; type: functional
In short: as §1, with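 “Cells were grown per ECACC recommendations and seeded in triplicate at 2 × 10³ (HCT-116) or 4 × 10³ (other lines) per well. After” for “After”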

[16] = tested on: NCI-H727; experiment: Antiproliferative activity against human NCI-H727 cells assessed as cell diminution incubated for 48 hrs by […] dye staining based assay; type: functional
In short: as §1, with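 “Cells were grown per ECACC recommendations and seeded in triplicate at 2 × 10³ (HCT-116) or 4 × 10³ (other lines) per well. After” for “After”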

PI3-kinase p110-alpha/p85-alpha, sequence (P27986 whole entry): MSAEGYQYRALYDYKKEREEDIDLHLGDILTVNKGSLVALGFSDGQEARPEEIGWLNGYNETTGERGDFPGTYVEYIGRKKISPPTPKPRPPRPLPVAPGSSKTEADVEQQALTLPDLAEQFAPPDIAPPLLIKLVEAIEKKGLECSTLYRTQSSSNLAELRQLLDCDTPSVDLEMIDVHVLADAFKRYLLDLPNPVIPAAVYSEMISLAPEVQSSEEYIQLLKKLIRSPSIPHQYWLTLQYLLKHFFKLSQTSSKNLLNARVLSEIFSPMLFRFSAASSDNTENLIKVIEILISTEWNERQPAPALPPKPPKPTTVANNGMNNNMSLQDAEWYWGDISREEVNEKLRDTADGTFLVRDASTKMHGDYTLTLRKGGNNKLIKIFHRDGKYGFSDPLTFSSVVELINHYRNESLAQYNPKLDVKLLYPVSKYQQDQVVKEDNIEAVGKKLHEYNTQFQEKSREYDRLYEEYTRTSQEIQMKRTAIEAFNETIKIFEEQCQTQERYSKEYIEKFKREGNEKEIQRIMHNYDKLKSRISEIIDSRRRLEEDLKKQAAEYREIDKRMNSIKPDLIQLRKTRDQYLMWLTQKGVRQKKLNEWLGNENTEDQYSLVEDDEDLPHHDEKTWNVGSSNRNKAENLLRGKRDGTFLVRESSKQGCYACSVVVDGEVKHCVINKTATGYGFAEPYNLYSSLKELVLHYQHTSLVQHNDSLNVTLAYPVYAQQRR
PI3-kinase p110-alpha/p85-alpha, sequence (P42336 whole entry): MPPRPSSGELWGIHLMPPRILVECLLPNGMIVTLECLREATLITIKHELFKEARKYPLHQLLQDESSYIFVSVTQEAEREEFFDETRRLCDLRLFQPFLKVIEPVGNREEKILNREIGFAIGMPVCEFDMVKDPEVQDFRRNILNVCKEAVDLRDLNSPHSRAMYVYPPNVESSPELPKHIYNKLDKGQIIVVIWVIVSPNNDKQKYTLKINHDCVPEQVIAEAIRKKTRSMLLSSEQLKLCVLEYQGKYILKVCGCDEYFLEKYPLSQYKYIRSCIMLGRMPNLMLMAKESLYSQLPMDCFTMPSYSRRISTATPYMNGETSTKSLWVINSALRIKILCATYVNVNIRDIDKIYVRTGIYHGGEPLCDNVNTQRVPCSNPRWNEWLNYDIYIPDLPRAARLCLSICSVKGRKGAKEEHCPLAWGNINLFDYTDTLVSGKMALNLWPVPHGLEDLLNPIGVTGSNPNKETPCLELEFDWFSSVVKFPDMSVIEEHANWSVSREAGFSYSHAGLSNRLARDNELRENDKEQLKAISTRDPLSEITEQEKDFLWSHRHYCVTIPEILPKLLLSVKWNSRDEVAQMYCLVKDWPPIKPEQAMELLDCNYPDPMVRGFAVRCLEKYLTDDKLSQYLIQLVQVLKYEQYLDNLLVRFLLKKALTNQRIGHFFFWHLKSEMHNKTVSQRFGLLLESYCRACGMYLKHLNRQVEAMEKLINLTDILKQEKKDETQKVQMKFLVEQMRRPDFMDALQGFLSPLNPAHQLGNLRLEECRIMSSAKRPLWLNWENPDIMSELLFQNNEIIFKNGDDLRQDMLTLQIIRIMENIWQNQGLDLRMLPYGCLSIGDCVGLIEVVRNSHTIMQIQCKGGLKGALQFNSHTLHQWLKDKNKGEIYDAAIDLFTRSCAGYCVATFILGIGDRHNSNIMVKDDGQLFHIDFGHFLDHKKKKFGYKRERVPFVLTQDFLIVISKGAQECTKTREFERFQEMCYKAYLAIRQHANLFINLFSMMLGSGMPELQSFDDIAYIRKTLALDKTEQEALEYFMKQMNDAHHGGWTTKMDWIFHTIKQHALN
Phosphatidylinositol 4,5-bisphosphate 3-kinase catalytic subunit gamma isoform, sequence (P48736 whole entry, looked up, canonical isoform): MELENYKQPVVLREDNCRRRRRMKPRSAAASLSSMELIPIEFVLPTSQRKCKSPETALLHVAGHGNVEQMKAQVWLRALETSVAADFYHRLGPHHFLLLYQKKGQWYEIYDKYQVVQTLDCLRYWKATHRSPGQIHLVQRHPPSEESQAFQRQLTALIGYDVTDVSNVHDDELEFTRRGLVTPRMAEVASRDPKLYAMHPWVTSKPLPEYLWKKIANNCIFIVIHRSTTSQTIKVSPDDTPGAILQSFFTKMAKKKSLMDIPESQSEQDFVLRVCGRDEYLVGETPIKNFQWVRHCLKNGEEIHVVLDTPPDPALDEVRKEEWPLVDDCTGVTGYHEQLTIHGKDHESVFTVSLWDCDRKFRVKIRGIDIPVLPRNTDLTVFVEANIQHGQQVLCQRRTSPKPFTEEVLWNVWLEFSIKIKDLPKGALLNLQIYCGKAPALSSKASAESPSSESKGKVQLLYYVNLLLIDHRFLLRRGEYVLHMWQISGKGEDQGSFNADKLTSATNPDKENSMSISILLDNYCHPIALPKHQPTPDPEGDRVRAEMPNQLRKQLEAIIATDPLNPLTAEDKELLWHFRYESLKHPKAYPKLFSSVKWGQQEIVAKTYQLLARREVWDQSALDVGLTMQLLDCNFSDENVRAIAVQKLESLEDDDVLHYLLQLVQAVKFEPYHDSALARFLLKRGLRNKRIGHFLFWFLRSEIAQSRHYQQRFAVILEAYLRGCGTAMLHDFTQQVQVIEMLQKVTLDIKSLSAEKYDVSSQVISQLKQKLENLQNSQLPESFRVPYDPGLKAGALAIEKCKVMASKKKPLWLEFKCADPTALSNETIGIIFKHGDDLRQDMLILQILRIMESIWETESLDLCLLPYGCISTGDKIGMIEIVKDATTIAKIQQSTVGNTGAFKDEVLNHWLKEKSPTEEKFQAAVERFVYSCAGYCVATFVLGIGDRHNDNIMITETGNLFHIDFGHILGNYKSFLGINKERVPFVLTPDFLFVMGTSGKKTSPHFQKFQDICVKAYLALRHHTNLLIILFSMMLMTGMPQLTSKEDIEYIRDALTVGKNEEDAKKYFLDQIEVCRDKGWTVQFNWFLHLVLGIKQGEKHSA
Cyclin-dependent kinase 5/CDK5 activator 1, sequence (Q00535 whole entry): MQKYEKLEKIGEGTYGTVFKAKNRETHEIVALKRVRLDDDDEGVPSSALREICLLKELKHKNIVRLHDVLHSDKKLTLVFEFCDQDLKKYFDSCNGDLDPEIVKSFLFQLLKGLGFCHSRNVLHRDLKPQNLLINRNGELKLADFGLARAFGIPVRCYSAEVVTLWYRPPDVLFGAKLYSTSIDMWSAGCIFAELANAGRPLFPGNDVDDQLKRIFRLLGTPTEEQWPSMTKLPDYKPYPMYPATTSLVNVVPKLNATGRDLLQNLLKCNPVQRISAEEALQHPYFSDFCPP
Cyclin-dependent kinase 5/CDK5 activator 1, sequence (Q15078 whole entry, further chain): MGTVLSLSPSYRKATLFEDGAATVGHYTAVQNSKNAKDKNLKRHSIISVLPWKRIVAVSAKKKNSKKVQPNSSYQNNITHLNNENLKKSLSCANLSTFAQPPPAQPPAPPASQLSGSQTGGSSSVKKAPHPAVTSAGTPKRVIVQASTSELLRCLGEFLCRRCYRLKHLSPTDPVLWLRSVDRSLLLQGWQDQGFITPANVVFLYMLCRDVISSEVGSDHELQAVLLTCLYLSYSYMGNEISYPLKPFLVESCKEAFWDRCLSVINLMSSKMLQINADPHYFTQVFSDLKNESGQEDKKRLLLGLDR

SMILES | IC50 [1] [µM] | IC50 [2] [µM] | IC50 [3] [µM] | IC50 [4] [µM] | IC50 [5] [µM] | IC50 [6] [µM] | IC50 [8] [µM] | IC50 [9] [µM] | IC50 [10] [µM] | IC50 [11] [µM] | IC50 [7] [µM] | Activity [12] [%] | Activity [13] [%] | Activity [14] [%] | Activity [15] [%] | Activity [16] [%]
Cc1n[nH]c(=O)c2[nH]c3ccc(Br)cc3c12 | 1.5 | 2 | 6 | 5 | 3 | 3 |  |  |  |  | 8 |  |  |  |  | 
Cc1n[nH]c(=O)c2[nH]c3ccc(F)cc3c12 | 1.5 | 4 | 4 | 5 | 3 | 2 | 5.6 | > 10 | > 10 |  | 10 |  |  |  |  | 
COc1ccc2[nH]c3c(=O)[nH]nc(C)c3c2c1 | 3 | 8 | 5 | 15 | 7 | 5 | 5 | > 10 | > 10 |  | 20 |  |  |  |  | 
Cc1n[nH]c(=O)c2c1c1cc(Br)ccc1n2Cc1ccc(C#N)cc1 | 2 | 2 | 4 | 2 | 2 | 3 | > 10 | > 10 | 1.9 | > 10 | 2 |  |  |  |  | 
Cc1n[nH]c(=O)c2c1c1cc(Br)ccc1n2Cc1cccc(C#N)c1 | 2 | 2 | 4 | 5 | 2.5 | 4 | > 10 | > 10 | 0.091 | 0.295 | 4 |  |  |  |  | 
COc1ccc(Cn2c3ccc(Br)cc3c3c(C)n[nH]c(=O)c32)cc1 | 1.5 | 2 | 5 | 4 | 2.5 | 5 | > 10 | > 10 | 1.5 | 5.2 | 4 |  |  |  |  | 
COc1cccc(Cn2c3ccc(Br)cc3c3c(C)n[nH]c(=O)c32)c1 | 2 | 2 | 4 | 2 | 2 | 5 | > 10 | > 10 | 1.5 | 2.2 | 3 |  |  |  |  | 
Cc1n[nH]c(=O)c2c1c1cc(F)ccc1n2Cc1cccc(C#N)c1 | 3 | 2 | 12 | 6 | 4 | 6 | > 10 | > 10 | 5 |  | 8 |  |  |  |  | 
COc1cccc(Cn2c3ccc(F)cc3c3c(C)n[nH]c(=O)c32)c1 | 1.5 | 2 | 0.9 | 4 | 0.4 | 2 | > 10 | > 10 | > 10 |  | > 25 |  |  |  |  | 
COc1ccc2c(c1)c1c(C)n[nH]c(=O)c1n2Cc1cccc([N+](=O)[O-])c1 | 1.5 | 5 | 4 | 4 | 2.5 | 4 | > 10 | > 10 | 1.8 |  | 2 | 50 | 50 | 50 |  | 
COc1ccc2c(c1)c1c(C)n[nH]c(=O)c1n2Cc1ccc(C#N)cc1 | 2 | 6 | 2 | 4 | 2 | 2 | > 10 | > 10 | 2.9 |  | 5 |  | 50 |  |  | 
COc1ccc2c(c1)c1c(C)n[nH]c(=O)c1n2Cc1cccc(C#N)c1 | 2 | 3 | 3 | 5 | 2 | 4 | > 10 | > 10 | 3.3 |  | 5 |  |  |  |  | 
COc1ccc(Cn2c3ccc(OC)cc3c3c(C)n[nH]c(=O)c32)cc1 |  |  |  |  |  |  | > 10 | > 10 | > 10 |  |  |  |  |  |  | 
COc1cccc(Cn2c3ccc(OC)cc3c3c(C)n[nH]c(=O)c32)c1 | 1 | 2 | 3 | 2 | 2.5 | 3 | > 10 | > 10 | 6.3 |  | 1 |  |  |  |  | 
Oc1cccc(-c2nc(N3CCOCC3)c3oc4ncccc4c3n2)c1 [PI-103] | 1.5 | 0.9 | 15 | 1 | 1.5 | 3 |  |  |  |  | 1.5 |  |  | 30 | 40 | 30
CC[C@H](CO)Nc1nc(NCc2ccccc2)c2ncn(C(C)C)c2n1 [SELICICLIB] |  |  |  | 7 | 10 | 20 |  |  |  |  | > 25 |  |  |  |  | 

Second part, led by results:

IC50 [1] [µM] | IC50 [2] [µM] | IC50 [3] [µM] | IC50 [4] [µM] | IC50 [5] [µM] | IC50 [6] [µM] | IC50 [8] [µM] | IC50 [9] [µM] | IC50 [10] [µM] | IC50 [11] [µM] | SMILES | IC50 [7] [µM] | Activity [12] [%] | Activity [13] [%] | Activity [14] [%] | Activity [15] [%] | Activity [16] [%]
1 | 2 | 4 | 2 | 1.5 | 1 | > 10 | > 10 | 6 | > 10 | Cc1n[nH]c(=O)c2c1c1cc(Br)ccc1n2Cc1ccc([N+](=O)[O-])cc1 | 2 |  |  |  |  | 
2 | 3 | 5 | 4 | 5 | 4 | > 10 | > 10 | 5.1 | 4.1 | Cc1n[nH]c(=O)c2c1c1cc(Br)ccc1n2Cc1cccc([N+](=O)[O-])c1 | 5 |  |  |  |  | 
5 | 2 | 2 | 5 | 0.6 | 5 | > 10 | > 10 | > 10 |  | Cc1n[nH]c(=O)c2c1c1cc(F)ccc1n2Cc1ccc([N+](=O)[O-])cc1 | > 25 |  |  |  |  | 
3 | 2 | 0.8 | 4 | 0.7 | 6 | > 10 | > 10 | > 10 |  | Cc1n[nH]c(=O)c2c1c1cc(F)ccc1n2Cc1cccc([N+](=O)[O-])c1 | > 25 |  |  |  |  | 
3 | 2 | 1.5 | 5 | 1 | 4 | > 10 | > 10 | > 10 |  | Cc1n[nH]c(=O)c2c1c1cc(F)ccc1n2Cc1ccc(C#N)cc1 | > 25 |  |  |  |  | 
1 | 2 | 2 | 2 | 2.5 | 3 | > 10 | > 10 | 4.2 |  | COc1ccc(Cn2c3ccc(F)cc3c3c(C)n[nH]c(=O)c32)cc1 | 5 |  |  |  |  | 
3 | 5 | 2 | 5 | 3 | 2.5 | > 10 | > 10 | 2.6 |  | COc1ccc2c(c1)c1c(C)n[nH]c(=O)c1n2Cc1ccc([N+](=O)[O-])cc1 | 4 |  |  |  |  | 

Source: ChEMBL document CHEMBL2086312, “Synthesis and biological evaluation of new 5-benzylated 4-oxo-3,4-dihydro-5H-pyridazino[4,5-b]indoles as PI3Kα inhibitors” (Eur J Med Chem, 2012)
